Source: PubChem (several laboratories)
Only some compounds are listed: those with a hit (about 4% of all), similar ones and a draw of the others.
ABHD5 PLIN5 PPI – blocks binding of human ABHD5 to perilipin-5 | Split G. princeps luciferase complementation, luminescence, 4 h | inhibition, % at 4 µM | 360,000 compounds, 0.78% hits;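 active means inhibition above the mean inhibition across every tested compound plus 3 SD, cut at about 22% in these data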
Target sequence (Q00G26 whole entry, looked up): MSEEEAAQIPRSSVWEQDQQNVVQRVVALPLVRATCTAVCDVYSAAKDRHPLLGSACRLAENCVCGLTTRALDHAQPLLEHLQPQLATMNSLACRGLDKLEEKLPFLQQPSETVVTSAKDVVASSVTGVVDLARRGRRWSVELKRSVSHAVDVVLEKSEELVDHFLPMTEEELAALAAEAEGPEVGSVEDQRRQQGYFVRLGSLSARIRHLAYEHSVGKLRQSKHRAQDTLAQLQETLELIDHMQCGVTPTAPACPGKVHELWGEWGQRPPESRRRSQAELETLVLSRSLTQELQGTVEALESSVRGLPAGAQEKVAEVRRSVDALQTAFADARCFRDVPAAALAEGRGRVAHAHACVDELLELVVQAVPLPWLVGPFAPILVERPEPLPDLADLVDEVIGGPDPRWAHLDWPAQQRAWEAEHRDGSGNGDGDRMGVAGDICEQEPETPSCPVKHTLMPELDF
Target sequence (Q8WTS1 whole entry, looked up): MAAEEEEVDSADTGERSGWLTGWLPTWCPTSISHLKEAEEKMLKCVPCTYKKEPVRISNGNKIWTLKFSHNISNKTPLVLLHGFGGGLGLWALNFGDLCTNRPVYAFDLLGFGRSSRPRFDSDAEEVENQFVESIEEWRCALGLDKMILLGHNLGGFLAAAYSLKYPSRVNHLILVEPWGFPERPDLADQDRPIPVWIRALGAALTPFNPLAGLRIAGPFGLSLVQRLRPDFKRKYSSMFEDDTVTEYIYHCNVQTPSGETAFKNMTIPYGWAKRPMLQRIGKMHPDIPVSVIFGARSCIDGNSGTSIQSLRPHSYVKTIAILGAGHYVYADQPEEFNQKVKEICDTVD
Mdm2-MdmX inh – inhibitors of human Mdm2/MdmX interaction; SaOS-2 split-luciferase Mdm2/MdmX complementation, luminescence; 330,000 compounds, 3% hits; inhibition, % at 8 µM; O15151+Q00987;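 active means inhibition of at least 50% at 8 µM in the primary screen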
XBP1 UPR activ – activators of adaptive arm of unfolded protein response (XBP1); activation, % at 20 µM; CHO-XBP1 luciferase reporter, IRE1-XBP1 UPR activation, luminescence; percent of tunicamycin response, DMSO as zero; 330,000 compounds, 0.33% hits; AID 463104;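 active means versus positive control, 20 µM dose yields 30% or more activation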
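Assay system: IRE1-XBP1 luciferase reporter CHO line. Input: 1000 cells/well. Buffer or medium: F12 with 10% serum. Doses: 20 µM, 1% DMSO. Times: overnight seeding at 37 °C, 6 h compound treatment at 37 °C. Technique: Steady-Glo luciferase glow luminescence, 10 min after reagent addition.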
Exocytosis inh – blocks lytic granule exocytosis; TALL-104 LAMP-1 surface exposure, flow cytometry; cells stimulated with thapsigargin and PMA; inhibition, % at 10 µM; 360,000 compounds, 0.66% hits; AID 651702;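 active means inhibition above about 55%, limit read from the data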
UPR CHOP act – apoptotic UPR (CHOP) activation; CHO-CHOP luciferase reporter, luminescence; percent of tunicamycin response over DMSO baseline; AID 449763; 330,000 compounds, 0.34% hits; activation, % at 10 µM;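 active means at 10 µM dose, activation of 40% or more, normalized to positive control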
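Assay system: CHO cells with stable CHOP pathway luciferase reporter; Buffer or medium: F12 plus 10% serum; Times: 16-18 h cell attachment, then 6 h compound exposure, 37 °C; Signal: luciferase luminescence; Read-out basis: percent activation relative to tunicamycin control; Control set: tunicamycin high control, DMSO low control.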
Mdm2 MdmX conf – confirmation of human Mdm2/MdmX interaction inhibitors; shares compounds with Mdm2-MdmX inh; Mdm2-MdmX binding, luminescent assay; inhibition, % at 8 µM; 10,000 compounds, 55% hits; AID 489028; in the data active means inhibition above about 40%
FLuc counter – counter-screen for Mdm2/MdmX inhibitors: full-length luciferase. SaOS-2 full-length luciferase counterscreen, luminescence. 6,200 compounds, 77% hits. shares compounds with Mdm2-MdmX inh. inhibition, % at 8 µM;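 active means mean inhibition at 8 µM reaching about 37%, which flags the compound as non-specific, limit read from the data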;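 further: p53-null SaOS-2 cells with luciferase driven by a doxycycline-inducible promoter; compound on cells about two nights before reading with doxycycline added after day one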
Hits are given with their value.

Results for COc1ccc(-n2c(/C=C3\C(=O)N(C)c4ccccc43)nc3ccccc3c2=O)cc1 ?
ABHD5 PLIN5 PPI: inactive; Mdm2-MdmX inh: 61; XBP1 UPR activ: inactive; Exocytosis inh: inactive; UPR CHOP act: inactive; Mdm2 MdmX conf: inactive

Results for CSc1c(CC(=O)Nc2ccccc2Cl)n(Cc2ccccc2)c2ccccc12 ?
ABHD5 PLIN5 PPI: inactive; Mdm2-MdmX inh: 58; XBP1 UPR activ: inactive; Exocytosis inh: inactive; UPR CHOP act: inactive; Mdm2 MdmX conf: inactive

Results for CCN(CC)C(=O)[C@H]1C[C@H](CC(=O)NCC23CC4CC(CC(C4)C2)C3)C(=O)N2CCc3c([nH]c4cc(-c5ccco5)ccc34)[C@]12C ?
ABHD5 PLIN5 PPI: inactive; Mdm2-MdmX inh: 84; XBP1 UPR activ: inactive; Exocytosis inh: inactive; UPR CHOP act: inactive; Mdm2 MdmX conf: 56; FLuc counter: 71

What do the screens show for `OC(CN1CCN(c2cccc(Cl)c2)CC1)c1ccccc1` (stereo not given)?
ABHD5 PLIN5 PPI: inactive; Mdm2-MdmX inh: inactive; XBP1 UPR activ: inactive; Exocytosis inh: inactive; UPR CHOP act: inactive

How did Cc1cnc(CN2CCc3c([nH]c4ccccc34)C2CC(C)C)[nH]1 (stereo not given) do in these assays?
ABHD5 PLIN5 PPI: inactive; Mdm2-MdmX inh: inactive; XBP1 UPR activ: inactive; Exocytosis inh: inactive; UPR CHOP act: inactive

What do the screens show for `O/N=C1\CCCc2nnc3c(c21)CCCC3`?
ABHD5 PLIN5 PPI: inactive; Mdm2-MdmX inh: inactive; XBP1 UPR activ: inactive; Exocytosis inh: inactive; UPR CHOP act: inactive

What do the screens show for `COc1cc(/C=C/C(=O)O)ccc1OS(=O)(=O)c1cc(Br)ccc1C`?
ABHD5 PLIN5 PPI: inactive; Mdm2-MdmX inh: inactive; XBP1 UPR activ: inactive; Exocytosis inh: inactive; UPR CHOP act: inactive

How did O=[N+]([O-])c1cc(Cl)c2cccnc2c1O do in these assays?
ABHD5 PLIN5 PPI: inactive; Mdm2-MdmX inh: inactive; XBP1 UPR activ: inactive; Exocytosis inh: inactive; UPR CHOP act: inactive

Results for S=C(Nc1ccccc1)Nc1nc2ccccc2n1CCOc1ccc(Cl)cc1 ?
ABHD5 PLIN5 PPI: inactive; Mdm2-MdmX inh: 83.7; XBP1 UPR activ: inactive; Exocytosis inh: inactive; UPR CHOP act: inactive; Mdm2 MdmX conf: 41.3; FLuc counter: 67.8

What do the screens show for `NNC(=O)c1oc2nc(-c3ccco3)cc(-c3ccco3)c2c1N`?
ABHD5 PLIN5 PPI: inactive; Mdm2-MdmX inh: inactive; XBP1 UPR activ: inactive; Exocytosis inh: inactive; UPR CHOP act: inactive

How did Nc1c(Cl)cc(-c2csc(N3CCCC3c3nc4cc(Cl)c(N5CCCCC5)cc4n3CCCO)n2)cc1Cl (stereo not given) do in these assays?
ABHD5 PLIN5 PPI: inactive; Mdm2-MdmX inh: 85; XBP1 UPR activ: inactive; Exocytosis inh: inactive; UPR CHOP act: inactive; Mdm2 MdmX conf: inactive

How did COC1=Nc2ccccc2N2CCN=C12 do in these assays?
ABHD5 PLIN5 PPI: inactive; Exocytosis inh: inactive

How did CCOc1ccc(S(=O)(=O)NCc2cccnc2)cc1NC(=O)c1ccccc1F do in these assays?
ABHD5 PLIN5 PPI: inactive; Mdm2-MdmX inh: 58.9; XBP1 UPR activ: inactive; Exocytosis inh: inactive; UPR CHOP act: inactive; Mdm2 MdmX conf: 57.1; FLuc counter: 52.9

What do the screens show for `CN1CCN(C(=O)/C(=C\c2ccccc2)c2ccccc2)CC1`?
ABHD5 PLIN5 PPI: inactive; Mdm2-MdmX inh: inactive; XBP1 UPR activ: inactive; Exocytosis inh: inactive; UPR CHOP act: inactive

How did Cc1cccn2c(=O)c3cc(C(=O)NCCC4=CCCCC4)n(C)c3nc12 do in these assays?
ABHD5 PLIN5 PPI: inactive; Mdm2-MdmX inh: 55; XBP1 UPR activ: inactive; Exocytosis inh: inactive; UPR CHOP act: inactive; Mdm2 MdmX conf: inactive

How did CCO[C@@H]1OC(C(=O)NCc2nc3ccccc3[nH]2)=C[C@H](C(C)(C)C)[C@H]1CCCO do in these assays?
ABHD5 PLIN5 PPI: inactive; Mdm2-MdmX inh: 54; XBP1 UPR activ: inactive; Exocytosis inh: inactive; UPR CHOP act: inactive; Mdm2 MdmX conf: 50; FLuc counter: 95

What do the screens show for `C[C@@]12C(=O)N(c3ccccc3)C(=O)N1[C@@H]1c3ccccc3OC[C@@H]1[C@H]2c1ccccc1`?
ABHD5 PLIN5 PPI: inactive; Mdm2-MdmX inh: inactive; XBP1 UPR activ: inactive; Exocytosis inh: inactive; UPR CHOP act: inactive

What do the screens show for `O=C(N/N=C\c1c(O)ccc2ccccc12)c1ccc(O)cc1`?
ABHD5 PLIN5 PPI: inactive; Mdm2-MdmX inh: 68; XBP1 UPR activ: inactive; Exocytosis inh: inactive; UPR CHOP act: inactive; Mdm2 MdmX conf: 52; FLuc counter: inactive

How did CC1=C(C)/C(=N\OS(=O)(=O)c2ccccc2)C=CC1=O do in these assays?
ABHD5 PLIN5 PPI: 62.2; Mdm2-MdmX inh: 94.8; XBP1 UPR activ: inactive; Exocytosis inh: 96.8; UPR CHOP act: inactive; Mdm2 MdmX conf: 83.6; FLuc counter: 52.5

What do the screens show for `C=CC(C)(C)c1c2occc2c(O)c2ccc(=O)oc12`?
ABHD5 PLIN5 PPI: inactive; Mdm2-MdmX inh: inactive; XBP1 UPR activ: inactive; Exocytosis inh: inactive; UPR CHOP act: inactive

How did COc1ccc(NS(=O)(=O)c2cc(NC(=O)c3ccco3)ccc2N2CCCCC2)cc1 do in these assays?
ABHD5 PLIN5 PPI: inactive; Mdm2-MdmX inh: 60; XBP1 UPR activ: inactive; Exocytosis inh: inactive; UPR CHOP act: inactive; Mdm2 MdmX conf: inactive; FLuc counter: 60

How did CC(C)(C)C(=O)Nc1c2c(nn1-c1ccc(F)cc1)CSC2 do in these assays?
ABHD5 PLIN5 PPI: inactive; Mdm2-MdmX inh: inactive; XBP1 UPR activ: inactive; Exocytosis inh: inactive; UPR CHOP act: inactive

What do the screens show for `O=C(N/N=C1/C(=O)c2cccc3cccc1c23)c1ccc(Cl)cc1`?
ABHD5 PLIN5 PPI: inactive; Mdm2-MdmX inh: 59; XBP1 UPR activ: inactive; Exocytosis inh: inactive; UPR CHOP act: inactive; Mdm2 MdmX conf: inactive

What do the screens show for `COc1ccc(/C=N/n2cnc3c([nH]c4ccc(F)cc43)c2=O)cc1CN1CCCC1`?
ABHD5 PLIN5 PPI: inactive; Mdm2-MdmX inh: 100; XBP1 UPR activ: inactive; Exocytosis inh: inactive; UPR CHOP act: inactive; Mdm2 MdmX conf: 57; FLuc counter: 51

How did CC(OCC(O)CN1CCCCC1CCO)c1ccc(Cl)cc1 (stereo not given) do in these assays?
ABHD5 PLIN5 PPI: inactive; Mdm2-MdmX inh: inactive; XBP1 UPR activ: inactive; Exocytosis inh: inactive; UPR CHOP act: inactive

What do the screens show for `CCNc1nc(NCC)nc(Oc2ccc(OCC)nn2)n1`?
ABHD5 PLIN5 PPI: inactive; Mdm2-MdmX inh: inactive; XBP1 UPR activ: inactive; Exocytosis inh: inactive; UPR CHOP act: inactive

Results for CCOC(=O)c1sc(=NC(=O)c2cc(OC)c(OC)c(OC)c2)n(C)c1C ?
ABHD5 PLIN5 PPI: inactive; Mdm2-MdmX inh: inactive; XBP1 UPR activ: inactive; Exocytosis inh: inactive; UPR CHOP act: inactive

Results for Cc1ccc(-c2csc3nc4c5ccccc5c(NCCCN(C)C)nn4c(=O)c23)cc1 ?
ABHD5 PLIN5 PPI: inactive; Mdm2-MdmX inh: 100.3; XBP1 UPR activ: inactive; Exocytosis inh: inactive; UPR CHOP act: inactive; Mdm2 MdmX conf: 50.3; FLuc counter: 64.1
